Experimental findings from ChEMBL document CHEMBL4138186, “Synthesis and bio-evaluation of indole-chalcone based benzopyrans as promising antiligase and antiproliferative agents” (Eur J Med Chem, 2018) are described below.

Assay [1] concerns the target DNA ligase 1 (Homo sapiens) (UniProt P18858). In words: Inhibition of human Lig1 at 10 uM using double strand nicked DNA as substrate after 30 mins in presence of ATP by acrylamide-based fluorescence-assay. The method in brief: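 Cy3-labelled nicked duplex (52-mer annealed to 25- and 27-mers; 1 pmol) with purified hLigI (0.2 pmol) in 50 mM Tris-Cl pH 7.5, 10 mM MgCl2, 0.25 mg/mL BSA, 100 mM NaCl, 500 µM ATP. Compound at 10 μM; 30 min at 37 °C. Stopped with formamide/EDTA; ligated and unligated strands separated on 7 M urea/12% denaturing gel. Triplicate.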

Assay [2] has as its system MDA-MB-231. In words: Antiproliferative activity against human MDA-MB-231 cells after 48 hrs by MTT assay. The note with it: MDA-MB-231, 48 h. Format: functional, cell-based. In a few lines:
(§1)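 Cells seeded and allowed to adhere overnight, then given compound from 10 mM DMSO stock; DMSO alone as vehicle control. Grown 48 h, MTT (5 mg/ml) added for 3 h, formazan dissolved in DMSO, absorbance read at 590 nm. % inhibition = (A control − A treated)/A control × 100; three independent biological replicates. Single-point screen at 10 μM; IC50 from three independent experiments.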

Assay [3] has as its system DLD-1. In words: Antiproliferative activity against human DLD1 cells after 48 hrs by MTT assay. Format: functional, cell-based. The note with it: DLD-1, 48 h. The method in brief: as §1
(Formazan colour is commonly taken as a measure of viable cells.)

Assay [4] concerns HepG2. In words: Antiproliferative activity against human HepG2 cells after 48 hrs by MTT assay. Format: functional, cell-based. The note with it: HepG2, 48 h. In a few lines:
as §1

Assay [5] deals with MDA-MB-231. In words: Antiproliferative activity against human MDA-MB-231 cells at 10 uM after 48 hrs by MTT assay. In kind it is functional, cell-based. The method in brief:
as §1

Assay [6] has as its system HeLa. In words: Antiproliferative activity against human HeLa cells at 10 uM after 48 hrs by MTT assay. In kind it is functional, cell-based. In a few lines:
as §1

For assay [7], the system named is HepG2. In words: Antiproliferative activity against human HepG2 cells at 10 uM after 48 hrs by MTT assay. In kind it is functional, cell-based. In a few lines:
as §1

Assay [8] concerns the target LIG4/XRCC4 (Homo sapiens) (UniProt P49917+Q13426). In words: Inhibition of human DNA Lig4/[…] at 10 uM using double strand nicked DNA as substrate after 30 mins in presence of ATP by acrylamide-based fluorescence-assay. Format: protein-complex assay.
In assay [9] the target is T1, DNA ligase (Enterobacteria phage T4) (UniProt P00970).
T1 sequence (whole entry): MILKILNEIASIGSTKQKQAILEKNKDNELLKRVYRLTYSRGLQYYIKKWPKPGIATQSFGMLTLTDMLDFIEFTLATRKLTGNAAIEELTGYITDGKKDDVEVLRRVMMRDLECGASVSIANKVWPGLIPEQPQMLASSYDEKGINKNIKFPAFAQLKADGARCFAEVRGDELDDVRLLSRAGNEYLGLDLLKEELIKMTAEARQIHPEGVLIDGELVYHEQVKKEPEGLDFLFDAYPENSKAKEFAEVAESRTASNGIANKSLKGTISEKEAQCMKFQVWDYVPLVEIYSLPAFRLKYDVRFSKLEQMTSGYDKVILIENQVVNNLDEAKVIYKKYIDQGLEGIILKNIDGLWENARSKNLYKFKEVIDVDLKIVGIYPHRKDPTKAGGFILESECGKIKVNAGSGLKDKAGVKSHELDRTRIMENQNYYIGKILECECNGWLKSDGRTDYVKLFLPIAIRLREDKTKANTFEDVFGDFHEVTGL
In words: Inhibition of T4 DNA ligase at 10 uM using double strand nicked DNA as substrate at 3.125 to 50 uM after 30 mins in presence of ATP by acrylamide-based fluorescence-assay. As to conditions: Tequatrovirus T4.

In assay [10] the target is DNA ligase 1 (Homo sapiens) (UniProt P18858). In words: Competitive inhibition of human Lig1 using non-ligatable double stranded nicked DNA as substrate after 2 hrs in presence of ATP by EMSA. The method in brief: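 Purified hLigI (10 pmol) with compound (31.25–500 μM) and 2 pmol 5'-FAM-labelled non-ligatable nicked duplex (dideoxy 3' end). Buffer: 50 mM Tris-Cl pH 7.5, 10 mM MgCl2, 0.25 mg/ml BSA, 100 mM NaCl, plus ATP. Incubated 2 h on ice, then 6.5% native PAGE. Three independent experiments.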

Assay [11] deals with DNA. In words: Binding affinity to Escherichia coli pUC18 DNA assessed as protection against DNase1-mediated cleavage at 250 to 700 uM preincubated for 30 mins followed by DNase1 addition measured after 5 mins by 1% agarose gel based UV-transilluminator analysis. In kind it is nucleic-acid assay. The method in brief: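 Linearized pUC18 plasmid DNA (100 ng) incubated with compound (250, 500, 700 μM) or controls (doxorubicin 100 μM; DAPI, methyl green, ampicillin 500 μM) for 30 min at 37 °C in ligation-like buffer. DNase I 0.0025 U added for 5 min at 37 °C, stopped with urea/EDTA buffer, resolved on 1% agarose and imaged under UV.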

The subject of assay [12] is DLD-1. In words: Inhibition of colony formation of human DLD1 cells by crystal violet staining based assay. In kind it is functional, cell-based. The method in brief: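 400 DLD-1 cells per well grown overnight in RPMI/10% FBS, then exposed to 1.25, 2.5 and 5 μM for 24 or 48 h. Medium replaced and colonies grown a further 10 days, medium changed every third day. Fixed and stained with 0.5% crystal violet/6% glutaraldehyde for 30 min at room temperature, then imaged.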

Assay [13] has as its system DLD-1. In words: Induction of apoptosis in human DLD1 cells assessed as early apoptotic cells at 5 uM after 48 hrs by Annexin V-FITC/propidium iodide staining-based flow cytometric method relative to control. In kind it is functional. The method in brief:
(§2)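 DLD-1 cells exposed to 2.5, 5 and 10 μM for 48 h, harvested, washed in cold PBS and stained with Annexin V-FITC and PI in binding buffer at room temperature in the dark. Analysed by flow cytometry; early and late apoptotic fractions averaged from three independent experiments.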

Assay [14] has as its system DLD-1. In words: Induction of apoptosis in human DLD1 cells assessed as late apoptotic cells at 5 uM after 48 hrs by Annexin V-FITC/propidium iodide staining-based flow cytometric method relative to control. In kind it is functional. The method in brief: as §2
(A flow cytometer gives signals particle by particle.)

In assay [15] the test system is DLD-1. In words: Induction of apoptosis in human DLD1 cells assessed as early apoptotic cells at 10 uM after 48 hrs by Annexin V-FITC/propidium iodide staining-based flow cytometric method relative to control. In kind it is functional. In a few lines:
as §2

For assay [16], the system named is DLD-1. In words: Induction of apoptosis in human DLD1 cells assessed as late apoptotic cells at 10 uM after 48 hrs by Annexin V-FITC/propidium iodide staining-based flow cytometric method relative to control. In kind it is functional. The method in brief:
as §2

Assay [17] relates to DLD-1. In words: Induction of apoptosis in human DLD1 cells after 48 hrs by Annexin V-FITC/propidium iodide staining-based flow cytometric method. In kind it is functional, cell-based. In a few lines:
as §2

For assay [18], the system named is DLD-1. In words: Induction of apoptosis in 3D-spheroids of human DLD1 cells assessed as increase in cell death after 72 hrs by FDA/propidium iodide dye based phase contrast microscopy. Format: functional. In a few lines: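 DLD-1 spheroids formed by hanging drop (5×10^3 cells/10 μL RPMI, 3 days, 37 °C, 5% CO2), moved to 0.7% agarose-coated wells and grown 7 days. Treated 72 h at 25, 12.5 and 6.25. Stained with FDA 2 μg/ml and PI 20 μg/ml for 20 min in the dark; imaged by fluorescence microscopy.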

A short description of assay [19]: Antiproliferative activity against mouse 4T1 cells after 48 hrs by MTT assay.
For assay [20], the system named is 4T1 (Mus musculus). In words: Antiproliferative activity against mouse 4T1 cells at 10 uM after 48 hrs by MTT assay.

The source made the active and inactive calls. The calls are words filed in the database; no cut-off is given here.

DNA ligase 1 (Homo sapiens), sequence (P18858 whole entry): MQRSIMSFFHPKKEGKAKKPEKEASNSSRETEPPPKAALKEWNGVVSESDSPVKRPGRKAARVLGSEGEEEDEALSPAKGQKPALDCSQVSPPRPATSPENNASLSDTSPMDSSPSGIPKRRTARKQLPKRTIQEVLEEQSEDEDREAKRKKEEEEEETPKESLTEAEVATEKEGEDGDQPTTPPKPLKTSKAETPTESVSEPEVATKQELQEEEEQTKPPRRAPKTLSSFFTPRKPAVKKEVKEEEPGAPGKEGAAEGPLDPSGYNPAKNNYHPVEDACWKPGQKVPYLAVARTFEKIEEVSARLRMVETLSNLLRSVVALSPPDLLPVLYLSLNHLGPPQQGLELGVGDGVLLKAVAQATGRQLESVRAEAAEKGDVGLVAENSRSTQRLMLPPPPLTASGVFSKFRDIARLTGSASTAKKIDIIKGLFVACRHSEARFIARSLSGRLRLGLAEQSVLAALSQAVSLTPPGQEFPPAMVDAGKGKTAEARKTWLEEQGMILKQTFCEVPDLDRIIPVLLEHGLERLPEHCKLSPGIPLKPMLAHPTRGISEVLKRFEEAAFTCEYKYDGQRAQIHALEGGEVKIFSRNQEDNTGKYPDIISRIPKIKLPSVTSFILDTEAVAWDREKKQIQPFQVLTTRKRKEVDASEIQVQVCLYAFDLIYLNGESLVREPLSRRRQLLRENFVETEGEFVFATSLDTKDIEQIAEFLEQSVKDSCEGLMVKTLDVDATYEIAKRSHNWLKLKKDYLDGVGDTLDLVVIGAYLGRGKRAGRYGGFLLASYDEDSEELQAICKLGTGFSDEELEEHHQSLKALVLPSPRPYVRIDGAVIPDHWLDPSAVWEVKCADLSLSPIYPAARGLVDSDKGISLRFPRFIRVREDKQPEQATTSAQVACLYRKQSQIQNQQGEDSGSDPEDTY

As to `Cc1[nH]c2ccccc2c1C1C(C#N)=C(N)Oc2c1cc(/C=C/C(=O)c1cccs1)cc2C(C)(C)C` (stereo not given), the inhibition in assay [1] was 69.4%; in assay [8] it was “Dose-dependent effect”; in [10], “Dose-dependent effect”; in assay [12], “Dose-dependent effect”. Moreover, the IC50 in assay [2] is 6.09 µM; in assay [3], 4.66 µM; in assay [4], 6.46 µM; in assay [19], 5.76 µM. Further, the result in assay [5], in assay [6], in [7], in assay [18] and in assay [20] was Active. Also, in assay [9], the inhibition entry is “inactive”. For the same compound, the outcome in assay [11] was inactive. Besides, the Activity was 17.38% in assay [13]; 14.85% in [14]; 26.53% in assay [15]; 50.96% in [16]; “Dose-dependent effect” in assay [17].

One may read the inhibition as the relative decrease from the control value, in per cent. The term IC50 denotes the concentration that inhibits the measured activity by half. Higher therefore signals a need for much substance.
